From ChEMBL document CHEMBL4354800, “Amphiphilic nebramine-based hybrids Rescue legacy antibiotics from intrinsic resistance in multidrug-resistant Gram-negative bacilli” (Eur J Med Chem, 2019)

Legend:
Assay type in all cases: functional
Acinetobacter baumannii [1] = test: Potentiation of minocycline-induced antibacterial activity against multidrug-resistant Acinetobacter baumannii AB92247 assessed as fold reduction in minocycline MIC at 4.1 uM incubated for 18 hrs by broth dilution method
Klebsiella pneumoniae [2] = test: Antimicrobial activity against Klebsiella pneumoniae 113254 incubated for 18 hrs by broth dilution method; settings: Klebsiella pneumoniae, 113254, 18 h
In short: (§1)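 CLSI broth microdilution. Overnight cultures were adjusted to 0.5 McFarland in saline, diluted 1:50 in Mueller-Hinton broth, and inoculated at a final 5 × 10^5 CFU/mL. Compounds were tested as 2-fold serial dilutions and incubated 18 h at 37 °C. MIC was the lowest concentration with no visible turbidity, confirmed by absorbance at 590 nm.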

Klebsiella pneumoniae [3] = test: Potentiation of minocycline-induced antibacterial activity against Klebsiella pneumoniae 116381 assessed as fold reduction in minocycline MIC at 4.1 uM incubated for 18 hrs by broth dilution method
In short: (§2)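 Antibiotic MIC determined by CLSI broth microdilution (MHB, 5 × 10^5 CFU/mL, 18 h, 37 °C), once alone and once with a fixed concentration of the adjuvant. Potentiation is the ratio of the antibiotic MIC alone to its MIC in the presence of the adjuvant.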

Acinetobacter baumannii [4] = test: Synergistic antibacterial activity against multidrug-resistant Acinetobacter baumannii AB110193 assessed as fractional inhibitory concentration index in presence of rifampicin incubated for 18 hrs by broth dilution method
Klebsiella pneumoniae [5] = test: Antimicrobial activity against Klebsiella pneumoniae 113250 incubated for 18 hrs by broth dilution method; settings: Klebsiella pneumoniae, 113250, 18 h; in short: as §1
Klebsiella pneumoniae [6] = test: Synergistic antibacterial activity against Klebsiella pneumoniae 113254 assessed as fractional inhibitory concentration index in presence of rifampicin incubated for 18 hrs by broth dilution method
In short: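 Checkerboard titration of the adjuvant against the antibiotic, run under the CLSI microdilution conditions (MHB, 5 × 10^5 CFU/mL, 18 h, 37 °C). Each agent's FIC is its MIC in combination divided by its MIC alone; FICI is the sum of the two FICs. FICI ≤0.5 was read as synergy, >0.5–4.0 as no interaction, and >4.0 as antagonism.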

Escherichia coli = test: Antimicrobial activity against Escherichia coli 107115 incubated for 18 hrs by broth dilution method; settings: Escherichia coli, 107115, 18 h
In short: (§3)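 Broth microdilution per CLSI: overnight cultures set to 0.5 McFarland in saline, diluted 1:50 in Mueller-Hinton broth to a final 5 × 10^5 CFU/mL, added to 2-fold serial dilutions, incubated 18 h at 37 °C; MIC is the lowest concentration without visible turbidity, confirmed at 590 nm.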

Pseudomonas aeruginosa [7] = test: Potentiation of minocycline-induced antibacterial activity against MDR/XDR Pseudomonas aeruginosa isolate 100036 harboring GyrA T83I mutant assessed as fold reduction in minocycline MIC at 7.5 uM incubated for 18 hrs by broth microdilution method
Pseudomonas aeruginosa [8] = test: Potentiation of minocycline-induced antimicrobial activity against MDR/XDR Pseudomonas aeruginosa isolate PA259-96918 harboring GyrA Thr83Ile mutant assessed as minocycline MIC80 incubated for 18 hrs by broth microdilution method (reference value: 32 microg/ml); settings: isolate PA259-96918, 18 h
Pseudomonas aeruginosa [9] = test: Potentiation of rifampicin-induced antimicrobial activity against MDR/XDR Pseudomonas aeruginosa isolate PA262-101856 harboring GyrA Thr83Ile mutant assessed as rifampicin MIC80 incubated for 18 hrs by broth microdilution method (reference value: 16 microg/ml); settings: isolate PA262-101856, 18 h
Acinetobacter baumannii [10] = test: Antimicrobial activity against multidrug-resistant Acinetobacter baumannii 110193 incubated for 18 hrs by broth dilution method; settings: Acinetobacter baumannii, 110193, 18 h; in short: as §3
Pseudomonas aeruginosa [11] = test: Potentiation of rifampicin-induced antimicrobial activity against MDR/XDR Pseudomonas aeruginosa isolate PA260-97103 harboring GyrA Thr83Ile mutant assessed as rifampicin MIC50 incubated for 18 hrs by broth microdilution method (reference value: 8 microg/ml); settings: isolate PA260-97103, 18 h
Pseudomonas aeruginosa [12] = test: Potentiation of minocycline-induced antimicrobial activity against MDR/XDR Pseudomonas aeruginosa isolate PA264-104354 harboring GyrA Thr83Ile mutant assessed as minocycline MIC80 incubated for 18 hrs by broth microdilution method (reference value: 32 microg/ml); settings: isolate PA264-104354, 18 h
Pseudomonas aeruginosa [13] = test: Potentiation of rifampicin-induced antibacterial activity against MDR/XDR Pseudomonas aeruginosa isolate 101243 devoid of GyrA T83I mutant assessed as fold reduction in rifampicin MIC at 7.5 uM incubated for 18 hrs by broth microdilution method
In short: (§4)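 CLSI broth microdilution. Overnight cultures were set to 0.5 McFarland in saline, diluted 1:50 in Mueller-Hinton broth to a final 5 × 10^5 CFU/mL, and incubated 18 h at 37 °C against 2-fold antibiotic dilutions. A fixed adjuvant level was present throughout. MIC = lowest concentration with no visible turbidity, confirmed at 590 nm. Potentiation = fold drop in antibiotic MIC versus antibiotic alone.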

Pseudomonas aeruginosa [14] = test: Potentiation of minocycline-induced antibacterial activity against MDR/XDR Pseudomonas aeruginosa isolate PA262-101856 harboring GyrA T83I mutant assessed as fold reduction in minocycline MIC at 7.5 uM incubated for 18 hrs by broth microdilution method
Acinetobacter baumannii [15] = test: Potentiation of rifampicin-induced antibacterial activity against multidrug-resistant Acinetobacter baumannii 110193 assessed as fold reduction in rifampicin MIC at 7.5 uM incubated for 18 hrs by broth dilution method; in short: as §4
Pseudomonas aeruginosa [16] = test: Potentiation of moxifloxacin-induced antibacterial activity against MDR/XDR Pseudomonas aeruginosa isolate 101243 devoid of GyrA T83I mutant assessed as fold reduction in moxifloxacin MIC at 7.5 uM incubated for 18 hrs by broth microdilution method; in short: as §4
Enterobacter cloacae = test: Potentiation of minocycline-induced antibacterial activity against Enterobacter cloacae 117029 assessed as fold reduction in minocycline MIC at 7.5 uM incubated for 18 hrs by broth dilution method; in short: as §2
Pseudomonas aeruginosa [17] = test: Potentiation of minocycline-induced antimicrobial activity against MDR/XDR Pseudomonas aeruginosa isolate 100036 harboring GyrA Thr83Ile mutant assessed as minocycline MIC80 incubated for 18 hrs by broth microdilution method (reference value: 32 microg/ml); settings: isolate 100036, 18 h
Pseudomonas aeruginosa [18] = test: Potentiation of rifampicin-induced antibacterial activity against MDR/XDR Pseudomonas aeruginosa isolate 91433 devoid of GyrA T83I mutant assessed as fold reduction in rifampicin MIC at 7.5 uM incubated for 18 hrs by broth microdilution method; in short: as §4
Pseudomonas aeruginosa [19] = test: Potentiation of ciprofloxacin-induced antibacterial activity against MDR/XDR Pseudomonas aeruginosa isolate PA260-97103 harboring GyrA T83I mutant assessed as fold reduction in ciprofloxacin MIC at 9 uM incubated for 18 hrs by broth microdilution method
Pseudomonas aeruginosa [20] = test: Potentiation of ciprofloxacin-induced antibacterial activity against MDR/XDR Pseudomonas aeruginosa isolate PA262-101856 harboring GyrA T83I mutant assessed as fold reduction in ciprofloxacin MIC at 9 uM incubated for 18 hrs by broth microdilution method
Pseudomonas aeruginosa [21] = test: Potentiation of minocycline-induced antibacterial activity against MDR/XDR Pseudomonas aeruginosa isolate 101243 devoid of GyrA T83I mutant assessed as fold reduction in minocycline MIC at 9 uM incubated for 18 hrs by broth microdilution method

## Cl.Cl.Cl.Cl.Cl.NC[C@H]1O[C@H](O[C@H]2[C@H](OCCCCCCCCCCCCN3CCN(c4cc5c(cc4F)c(=O)c(C(=O)O)cn5C4CC4)CC3)[C@@H](O)[C@H](N)C[C@@H]2N)[C@H](N)C[C@@H]1O
Acinetobacter baumannii [1]
  fold change (FC): 2
Klebsiella pneumoniae [2]
  MIC: 128 mg/L
Klebsiella pneumoniae [3]
  fold change (FC): 16
Acinetobacter baumannii [4]
  fractional inhibitory concentration index (FICI): 0.016 - 0.031
Klebsiella pneumoniae [5]
  MIC: 128 mg/L
Klebsiella pneumoniae [6]
  fractional inhibitory concentration index (FICI): 0.047
Escherichia coli
  MIC: 32 mg/L

## COc1c(N2C[C@@H]3CCCN(CCCCCCCCCCCCO[C@@H]4[C@@H](O)[C@H](N)C[C@H](N)[C@H]4O[C@H]4O[C@H](CN)[C@@H](O)C[C@H]4N)[C@@H]3C2)c(F)cc2c(=O)c(C(=O)O)cn(C3CC3)c12.Cl.Cl.Cl.Cl.Cl
Pseudomonas aeruginosa [7]
  fold change (FC): 32
Pseudomonas aeruginosa [8]
  MIC80: 1 mg/L
Pseudomonas aeruginosa [9]
  MIC80: 0.13 mg/L
Acinetobacter baumannii [10]
  MIC: > 256 mg/L
Pseudomonas aeruginosa [11]
  MIC50: 0.06 mg/L
Pseudomonas aeruginosa [12]
  MIC80: 1 mg/L
Pseudomonas aeruginosa [13]
  fold change (FC): 32
Pseudomonas aeruginosa [14]
  fold change (FC): 32
Acinetobacter baumannii [15]
  fold change (FC): 32
Pseudomonas aeruginosa [16]
  fold change (FC): 32
Enterobacter cloacae
  fold change (FC): 16
Pseudomonas aeruginosa [17]
  MIC80: 1 mg/L
Pseudomonas aeruginosa [18]
  fold change (FC): 128

## Cl.Cl.Cl.Cl.Cl.Cl.NC[C@H]1O[C@H](O[C@H]2[C@H](OCCCCCCCCCCN3CCN(Cc4cccc5ccccc45)CC3)[C@@H](O)[C@H](N)C[C@@H]2N)[C@H](N)C[C@@H]1O
Pseudomonas aeruginosa [19]
  fold change (FC): 8
Pseudomonas aeruginosa [20]
  fold change (FC): 8
Pseudomonas aeruginosa [21]
  fold change (FC): 8
